# Measurements as given in ChEMBL document CHEMBL1152480, “Synthesis of novel carbazole based macrocyclic amides as potential antimicrobial agents” (2009).
# Test system: Proteus mirabilis
# Experiment: Antibacterial activity against Proteus mirabilis after 24 hrs by well diffusion assay
# Format: functional
# Details: not given
# Summary of the method: (§1)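 Bacteria kept on nutrient agar (beef extract, yeast extract, peptone, NaCl; pH 7.2) at room temperature (28 ± 2 °C). Compounds tested by well diffusion against DMSO control, tetracycline reference. MIC taken as lowest concentration giving prominent inhibition of bacterial growth after 24 h at 37 °C.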
Structure (SMILES),Activity,MIC [µg/mL]
CCn1c2ccc3cc2c2cc(ccc21)CSc1ccccc1NC(=O)COc1cccc(c1)OCC(=O)Nc1ccccc1SC3,Dose-dependent effect,20
CCn1c2ccc3cc2c2cc(ccc21)CSc1ccccc1NC(=O)c1ccccc1-c1ccccc1C(=O)Nc1ccccc1SC3,Dose-dependent effect,40
CCn1c2ccc3cc2c2cc(ccc21)CSc1ccccc1NC(=O)COc1ccc2ccccc2c1-c1c(ccc2ccccc12)OCC(=O)Nc1ccccc1SC3,Dose-dependent effect,5
CCn1c2ccc3cc2c2cc(ccc21)CSc1ccccc1NC(=O)c1ccc(cc1)OCc1ccccc1COc1ccc(cc1)C(=O)Nc1ccccc1SC3,Dose-dependent effect,10
CN(C)[C@@H]1C(O)=C(C(N)=O)C(=O)[C@@]2(O)C(O)=C3C(=O)c4c(O)cccc4[C@@](C)(O)[C@H]3C[C@@H]12 [TETRACYCLINE],,20
CCn1c2ccc3cc2c2cc(ccc21)CSc1ccccc1NC(=O)c1cccc(n1)C(=O)Nc1ccccc1SC3,Dose-dependent effect,5
CCn1c2ccc3cc2c2cc(ccc21)CSc1ccccc1NC(=O)c1cccc(c1)C(=O)Nc1ccccc1SC3,Dose-dependent effect,50

# Test system: Proteus vulgaris
# Experiment: Antibacterial activity against Proteus vulgaris after 24 hrs by well diffusion assay
# Format: functional
# Details: not given
# Summary of the method: as §1
Structure (SMILES),Activity,MIC [µg/mL]
CCn1c2ccc3cc2c2cc(ccc21)CSc1ccccc1NC(=O)COc1cccc(c1)OCC(=O)Nc1ccccc1SC3,Dose-dependent effect,60
CCn1c2ccc3cc2c2cc(ccc21)CSc1ccccc1NC(=O)c1ccccc1-c1ccccc1C(=O)Nc1ccccc1SC3,Dose-dependent effect,40
CCn1c2ccc3cc2c2cc(ccc21)CSc1ccccc1NC(=O)COc1ccc2ccccc2c1-c1c(ccc2ccccc12)OCC(=O)Nc1ccccc1SC3,Dose-dependent effect,5
CCn1c2ccc3cc2c2cc(ccc21)CSc1ccccc1NC(=O)c1ccc(cc1)OCc1ccccc1COc1ccc(cc1)C(=O)Nc1ccccc1SC3,Dose-dependent effect,40
CN(C)[C@@H]1C(O)=C(C(N)=O)C(=O)[C@@]2(O)C(O)=C3C(=O)c4c(O)cccc4[C@@](C)(O)[C@H]3C[C@@H]12 [TETRACYCLINE],,35
CCn1c2ccc3cc2c2cc(ccc21)CSc1ccccc1NC(=O)c1cccc(n1)C(=O)Nc1ccccc1SC3,Dose-dependent effect,30
CCn1c2ccc3cc2c2cc(ccc21)CSc1ccccc1NC(=O)c1cccc(c1)C(=O)Nc1ccccc1SC3,Dose-dependent effect,60

# Test system: Staphylococcus aureus
# Experiment: Antibacterial activity against Staphylococcus aureus after 24 hrs by well diffusion assay
# Format: functional
# Details: not given
# Summary of the method: as §1
Structure (SMILES),Activity,MIC [µg/mL]
CCn1c2ccc3cc2c2cc(ccc21)CSc1ccccc1NC(=O)COc1cccc(c1)OCC(=O)Nc1ccccc1SC3,Dose-dependent effect,40
CCn1c2ccc3cc2c2cc(ccc21)CSc1ccccc1NC(=O)c1ccccc1-c1ccccc1C(=O)Nc1ccccc1SC3,Dose-dependent effect,70
CCn1c2ccc3cc2c2cc(ccc21)CSc1ccccc1NC(=O)COc1ccc2ccccc2c1-c1c(ccc2ccccc12)OCC(=O)Nc1ccccc1SC3,Dose-dependent effect,10
CCn1c2ccc3cc2c2cc(ccc21)CSc1ccccc1NC(=O)c1ccc(cc1)OCc1ccccc1COc1ccc(cc1)C(=O)Nc1ccccc1SC3,Dose-dependent effect,30
CN(C)[C@@H]1C(O)=C(C(N)=O)C(=O)[C@@]2(O)C(O)=C3C(=O)c4c(O)cccc4[C@@](C)(O)[C@H]3C[C@@H]12 [TETRACYCLINE],,20
CCn1c2ccc3cc2c2cc(ccc21)CSc1ccccc1NC(=O)c1cccc(n1)C(=O)Nc1ccccc1SC3,Dose-dependent effect,10
CCn1c2ccc3cc2c2cc(ccc21)CSc1ccccc1NC(=O)c1cccc(c1)C(=O)Nc1ccccc1SC3,Dose-dependent effect,20

# Test system: Salmonella enterica subsp. enterica
# Experiment: Antibacterial activity against Salmonella typhi after 24 hrs by well diffusion assay
# Format: functional, Salmonella enterica subsp. enterica serovar Typhi
# Details: not given
# Summary of the method: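 S. typhi kept on nutrient agar (beef extract, yeast extract, peptone, NaCl, agar; pH 7.2) at 28 ± 2 °C. Agar well diffusion with DMSO as control and tetracycline as reference. MIC taken as the lowest concentration giving prominent inhibition of bacterial growth after 24 h at 37 °C.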
row,Structure (SMILES),MIC [µg/mL]
1,CCn1c2ccc3cc2c2cc(ccc21)CSc1ccccc1NC(=O)COc1cccc(c1)OCC(=O)Nc1ccccc1SC3,30
2,CCn1c2ccc3cc2c2cc(ccc21)CSc1ccccc1NC(=O)c1ccccc1-c1ccccc1C(=O)Nc1ccccc1SC3,60
3,CCn1c2ccc3cc2c2cc(ccc21)CSc1ccccc1NC(=O)COc1ccc2ccccc2c1-c1c(ccc2ccccc12)OCC(=O)Nc1ccccc1SC3,10
4,CCn1c2ccc3cc2c2cc(ccc21)CSc1ccccc1NC(=O)c1ccc(cc1)OCc1ccccc1COc1ccc(cc1)C(=O)Nc1ccccc1SC3,20
5,CN(C)[C@@H]1C(O)=C(C(N)=O)C(=O)[C@@]2(O)C(O)=C3C(=O)c4c(O)cccc4[C@@](C)(O)[C@H]3C[C@@H]12 [TETRACYCLINE],15
6,CCn1c2ccc3cc2c2cc(ccc21)CSc1ccccc1NC(=O)c1cccc(n1)C(=O)Nc1ccccc1SC3,30
7,CCn1c2ccc3cc2c2cc(ccc21)CSc1ccccc1NC(=O)c1cccc(c1)C(=O)Nc1ccccc1SC3,50

# Same assay, conditions: Salmonella enterica subsp. enterica serovar Typhi
row,Structure (SMILES),Activity
1,CCn1c2ccc3cc2c2cc(ccc21)CSc1ccccc1NC(=O)COc1cccc(c1)OCC(=O)Nc1ccccc1SC3,Dose-dependent effect
2,CCn1c2ccc3cc2c2cc(ccc21)CSc1ccccc1NC(=O)c1ccccc1-c1ccccc1C(=O)Nc1ccccc1SC3,Dose-dependent effect
3,CCn1c2ccc3cc2c2cc(ccc21)CSc1ccccc1NC(=O)COc1ccc2ccccc2c1-c1c(ccc2ccccc12)OCC(=O)Nc1ccccc1SC3,Dose-dependent effect
4,CCn1c2ccc3cc2c2cc(ccc21)CSc1ccccc1NC(=O)c1ccc(cc1)OCc1ccccc1COc1ccc(cc1)C(=O)Nc1ccccc1SC3,Dose-dependent effect
5,CCn1c2ccc3cc2c2cc(ccc21)CSc1ccccc1NC(=O)c1cccc(n1)C(=O)Nc1ccccc1SC3,Dose-dependent effect
6,CCn1c2ccc3cc2c2cc(ccc21)CSc1ccccc1NC(=O)c1cccc(c1)C(=O)Nc1ccccc1SC3,Dose-dependent effect

# Test system: Rhizoctonia solani
# Experiment: Antifungal activity against Rhizoctonia solani after 3 days by well diffusion assay
# Format: functional
# Details: not given
# Summary of the method: (§2)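 Fungi maintained on potato dextrose agar (potato 200 g/l, dextrose 20 g/l; pH 6.5) at room temperature (28 ± 2 °C). Well diffusion assay against DMSO control; MIC read as lowest concentration causing prominent inhibition of fungal growth after 3 days incubation at 37 °C.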
row,Structure (SMILES),Activity
1,CCn1c2ccc3cc2c2cc(ccc21)CSc1ccccc1NC(=O)COc1cccc(c1)OCC(=O)Nc1ccccc1SC3,Dose-dependent effect
2,CCn1c2ccc3cc2c2cc(ccc21)CSc1ccccc1NC(=O)c1ccccc1-c1ccccc1C(=O)Nc1ccccc1SC3,Dose-dependent effect
3,CCn1c2ccc3cc2c2cc(ccc21)CSc1ccccc1NC(=O)COc1ccc2ccccc2c1-c1c(ccc2ccccc12)OCC(=O)Nc1ccccc1SC3,Dose-dependent effect
4,CCn1c2ccc3cc2c2cc(ccc21)CSc1ccccc1NC(=O)c1ccc(cc1)OCc1ccccc1COc1ccc(cc1)C(=O)Nc1ccccc1SC3,Dose-dependent effect
5,CCn1c2ccc3cc2c2cc(ccc21)CSc1ccccc1NC(=O)c1cccc(n1)C(=O)Nc1ccccc1SC3,Dose-dependent effect
6,CCn1c2ccc3cc2c2cc(ccc21)CSc1ccccc1NC(=O)c1cccc(c1)C(=O)Nc1ccccc1SC3,Dose-dependent effect

# Same assay, conditions: 72 h
row,Structure (SMILES),MIC [µg/mL]
1,CCn1c2ccc3cc2c2cc(ccc21)CSc1ccccc1NC(=O)COc1cccc(c1)OCC(=O)Nc1ccccc1SC3,50
2,CCn1c2ccc3cc2c2cc(ccc21)CSc1ccccc1NC(=O)c1ccccc1-c1ccccc1C(=O)Nc1ccccc1SC3,20
3,CCn1c2ccc3cc2c2cc(ccc21)CSc1ccccc1NC(=O)COc1ccc2ccccc2c1-c1c(ccc2ccccc12)OCC(=O)Nc1ccccc1SC3,20
4,COC(=O)Nc1nc2ccccc2[nH]1 [CARBENDAZIM],25
5,CCn1c2ccc3cc2c2cc(ccc21)CSc1ccccc1NC(=O)c1ccc(cc1)OCc1ccccc1COc1ccc(cc1)C(=O)Nc1ccccc1SC3,40
6,CCn1c2ccc3cc2c2cc(ccc21)CSc1ccccc1NC(=O)c1cccc(n1)C(=O)Nc1ccccc1SC3,20
7,CCn1c2ccc3cc2c2cc(ccc21)CSc1ccccc1NC(=O)c1cccc(c1)C(=O)Nc1ccccc1SC3,30

# Test system: Macrophomina phaseolina
# Experiment: Antifungal activity against Macrophomina phaseolina after 3 days by well diffusion assay
# Format: functional
# Details: not given
# Summary of the method: as §2
row,Structure (SMILES),Activity
1,CCn1c2ccc3cc2c2cc(ccc21)CSc1ccccc1NC(=O)COc1cccc(c1)OCC(=O)Nc1ccccc1SC3,Dose-dependent effect
2,CCn1c2ccc3cc2c2cc(ccc21)CSc1ccccc1NC(=O)c1ccccc1-c1ccccc1C(=O)Nc1ccccc1SC3,Dose-dependent effect
3,CCn1c2ccc3cc2c2cc(ccc21)CSc1ccccc1NC(=O)COc1ccc2ccccc2c1-c1c(ccc2ccccc12)OCC(=O)Nc1ccccc1SC3,Dose-dependent effect
4,CCn1c2ccc3cc2c2cc(ccc21)CSc1ccccc1NC(=O)c1ccc(cc1)OCc1ccccc1COc1ccc(cc1)C(=O)Nc1ccccc1SC3,Dose-dependent effect
5,CCn1c2ccc3cc2c2cc(ccc21)CSc1ccccc1NC(=O)c1cccc(n1)C(=O)Nc1ccccc1SC3,Dose-dependent effect
6,CCn1c2ccc3cc2c2cc(ccc21)CSc1ccccc1NC(=O)c1cccc(c1)C(=O)Nc1ccccc1SC3,Dose-dependent effect

# Same assay, conditions: 72 h
row,Structure (SMILES),MIC [µg/mL]
1,CCn1c2ccc3cc2c2cc(ccc21)CSc1ccccc1NC(=O)COc1cccc(c1)OCC(=O)Nc1ccccc1SC3,45
2,CCn1c2ccc3cc2c2cc(ccc21)CSc1ccccc1NC(=O)c1ccccc1-c1ccccc1C(=O)Nc1ccccc1SC3,15
3,CCn1c2ccc3cc2c2cc(ccc21)CSc1ccccc1NC(=O)COc1ccc2ccccc2c1-c1c(ccc2ccccc12)OCC(=O)Nc1ccccc1SC3,15
4,COC(=O)Nc1nc2ccccc2[nH]1 [CARBENDAZIM],18
5,CCn1c2ccc3cc2c2cc(ccc21)CSc1ccccc1NC(=O)c1ccc(cc1)OCc1ccccc1COc1ccc(cc1)C(=O)Nc1ccccc1SC3,50
6,CCn1c2ccc3cc2c2cc(ccc21)CSc1ccccc1NC(=O)c1cccc(n1)C(=O)Nc1ccccc1SC3,10
7,CCn1c2ccc3cc2c2cc(ccc21)CSc1ccccc1NC(=O)c1cccc(c1)C(=O)Nc1ccccc1SC3,30

# Test system: Curvularia lunata
# Experiment: Antifungal activity against Curvularia lunata after 3 days by well diffusion assay
# Format: functional
# Details: not given
# Summary of the method: as §2
row,Structure (SMILES),Activity
1,CCn1c2ccc3cc2c2cc(ccc21)CSc1ccccc1NC(=O)COc1cccc(c1)OCC(=O)Nc1ccccc1SC3,Dose-dependent effect
2,CCn1c2ccc3cc2c2cc(ccc21)CSc1ccccc1NC(=O)c1ccccc1-c1ccccc1C(=O)Nc1ccccc1SC3,Dose-dependent effect
3,CCn1c2ccc3cc2c2cc(ccc21)CSc1ccccc1NC(=O)COc1ccc2ccccc2c1-c1c(ccc2ccccc12)OCC(=O)Nc1ccccc1SC3,Dose-dependent effect
4,CCn1c2ccc3cc2c2cc(ccc21)CSc1ccccc1NC(=O)c1ccc(cc1)OCc1ccccc1COc1ccc(cc1)C(=O)Nc1ccccc1SC3,Dose-dependent effect
5,CCn1c2ccc3cc2c2cc(ccc21)CSc1ccccc1NC(=O)c1cccc(n1)C(=O)Nc1ccccc1SC3,Dose-dependent effect
6,CCn1c2ccc3cc2c2cc(ccc21)CSc1ccccc1NC(=O)c1cccc(c1)C(=O)Nc1ccccc1SC3,Dose-dependent effect

# Same assay, conditions: 72 h
row,Structure (SMILES),MIC [µg/mL]
1,CCn1c2ccc3cc2c2cc(ccc21)CSc1ccccc1NC(=O)COc1cccc(c1)OCC(=O)Nc1ccccc1SC3,35
2,CCn1c2ccc3cc2c2cc(ccc21)CSc1ccccc1NC(=O)c1ccccc1-c1ccccc1C(=O)Nc1ccccc1SC3,20
3,CCn1c2ccc3cc2c2cc(ccc21)CSc1ccccc1NC(=O)COc1ccc2ccccc2c1-c1c(ccc2ccccc12)OCC(=O)Nc1ccccc1SC3,10
4,COC(=O)Nc1nc2ccccc2[nH]1 [CARBENDAZIM],15
5,CCn1c2ccc3cc2c2cc(ccc21)CSc1ccccc1NC(=O)c1ccc(cc1)OCc1ccccc1COc1ccc(cc1)C(=O)Nc1ccccc1SC3,20
6,CCn1c2ccc3cc2c2cc(ccc21)CSc1ccccc1NC(=O)c1cccc(n1)C(=O)Nc1ccccc1SC3,15
7,CCn1c2ccc3cc2c2cc(ccc21)CSc1ccccc1NC(=O)c1cccc(c1)C(=O)Nc1ccccc1SC3,20

# Test system: Alternaria alternata
# Experiment: Antifungal activity against Alternaria alternata after 3 days by well diffusion assay
# Format: functional
# Details: not given
# Summary of the method: as §2
row,Structure (SMILES),Activity
1,CCn1c2ccc3cc2c2cc(ccc21)CSc1ccccc1NC(=O)COc1cccc(c1)OCC(=O)Nc1ccccc1SC3,Dose-dependent effect
2,CCn1c2ccc3cc2c2cc(ccc21)CSc1ccccc1NC(=O)c1ccccc1-c1ccccc1C(=O)Nc1ccccc1SC3,Dose-dependent effect
3,CCn1c2ccc3cc2c2cc(ccc21)CSc1ccccc1NC(=O)COc1ccc2ccccc2c1-c1c(ccc2ccccc12)OCC(=O)Nc1ccccc1SC3,Dose-dependent effect
4,CCn1c2ccc3cc2c2cc(ccc21)CSc1ccccc1NC(=O)c1ccc(cc1)OCc1ccccc1COc1ccc(cc1)C(=O)Nc1ccccc1SC3,Dose-dependent effect
5,CCn1c2ccc3cc2c2cc(ccc21)CSc1ccccc1NC(=O)c1cccc(n1)C(=O)Nc1ccccc1SC3,Dose-dependent effect
6,CCn1c2ccc3cc2c2cc(ccc21)CSc1ccccc1NC(=O)c1cccc(c1)C(=O)Nc1ccccc1SC3,Dose-dependent effect

# Same assay, conditions: 72 h
row,Structure (SMILES),MIC [µg/mL]
1,CCn1c2ccc3cc2c2cc(ccc21)CSc1ccccc1NC(=O)COc1cccc(c1)OCC(=O)Nc1ccccc1SC3,25
2,CCn1c2ccc3cc2c2cc(ccc21)CSc1ccccc1NC(=O)c1ccccc1-c1ccccc1C(=O)Nc1ccccc1SC3,25
3,CCn1c2ccc3cc2c2cc(ccc21)CSc1ccccc1NC(=O)COc1ccc2ccccc2c1-c1c(ccc2ccccc12)OCC(=O)Nc1ccccc1SC3,10
4,COC(=O)Nc1nc2ccccc2[nH]1 [CARBENDAZIM],12
5,CCn1c2ccc3cc2c2cc(ccc21)CSc1ccccc1NC(=O)c1ccc(cc1)OCc1ccccc1COc1ccc(cc1)C(=O)Nc1ccccc1SC3,15
6,CCn1c2ccc3cc2c2cc(ccc21)CSc1ccccc1NC(=O)c1cccc(n1)C(=O)Nc1ccccc1SC3,15
7,CCn1c2ccc3cc2c2cc(ccc21)CSc1ccccc1NC(=O)c1cccc(c1)C(=O)Nc1ccccc1SC3,15
